This note sets out measurements from ChEMBL document CHEMBL2331267 (J Med Chem, 2013).

Structures are written as SMILES.

The target of data set [1] is T1, Acid ceramidase (Rattus norvegicus, UniProt Q6P7S1).
T1 sequence (Q6P7S1 whole entry): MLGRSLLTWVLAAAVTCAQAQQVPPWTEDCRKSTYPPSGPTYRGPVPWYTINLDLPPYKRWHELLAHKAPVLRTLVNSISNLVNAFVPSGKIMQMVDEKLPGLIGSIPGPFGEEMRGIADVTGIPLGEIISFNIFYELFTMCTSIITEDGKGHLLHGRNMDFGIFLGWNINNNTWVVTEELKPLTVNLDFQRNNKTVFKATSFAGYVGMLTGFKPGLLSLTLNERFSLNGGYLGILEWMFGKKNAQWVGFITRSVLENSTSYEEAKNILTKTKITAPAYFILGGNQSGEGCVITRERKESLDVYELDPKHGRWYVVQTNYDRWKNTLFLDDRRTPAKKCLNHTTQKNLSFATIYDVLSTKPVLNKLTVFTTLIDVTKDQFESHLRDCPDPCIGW
In words: Inhibition of rat recombinant acid ceramidase expressed in human HEK293 cells using N-lauroylceramide as substrate incubated for 30 mins prior to substrate addition measured after 30 mins by LC/MS analysis. The gist of the method:
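Rat AC from cell lysate: sucrose/Tris homogenate, 12000g pellet, freeze–thaw in PBS, 105000g supernatant. Enzyme (50 μg protein) preincubated 30 min, 37 °C, with inhibitor (final DMSO 1%) in pH 4.5 phosphate/citrate buffer with 0.1% NP-40, 150 mM NaCl, 3 mM DTT; 100 μM N-lauroylceramide, 30 min, 37 °C; lauric acid quantified by LC/MS against heptadecanoic acid standard.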

The nature of data set [2]: Chemical stability of the compound in DMSO-d6 solution after 120 mins by LC/MS analysis. In kind it is physicochemical. Particulars: 2 h; call rule not given here.
For data set [3], the target named is T2, Acid ceramidase (Homo sapiens, UniProt Q13510).
T2 sequence (Q13510 whole entry): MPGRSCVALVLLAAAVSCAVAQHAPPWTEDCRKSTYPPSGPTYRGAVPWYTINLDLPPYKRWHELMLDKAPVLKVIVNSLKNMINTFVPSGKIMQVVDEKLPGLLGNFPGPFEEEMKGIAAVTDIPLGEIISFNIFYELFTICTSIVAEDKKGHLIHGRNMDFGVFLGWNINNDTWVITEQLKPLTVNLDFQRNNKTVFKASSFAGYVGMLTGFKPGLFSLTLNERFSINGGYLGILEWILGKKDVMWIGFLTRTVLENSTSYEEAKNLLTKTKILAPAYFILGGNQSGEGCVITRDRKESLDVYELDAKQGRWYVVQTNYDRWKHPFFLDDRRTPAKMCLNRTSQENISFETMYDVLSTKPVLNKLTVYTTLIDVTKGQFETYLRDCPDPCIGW
In words: Inhibition of acid ceramidase (unknown origin).

Data set [4] in a line: Antiproliferative activity against human SW403 cells after 72 hrs by MTT assay. Conditions: SW-403, 72 h. Format: functional, cell-based. In a few lines:
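SW403 cells exposed to compounds for 72 h; viability read by MTT reduction, n=4 per drug concentration; EC50 derived from concentration–response.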
A general note: Tetrazolium assays rely on reduction of a dye to a coloured formazan, in cell work by metabolically active cells.

The nature of data set [5]: Chemical stability of the compound in buffer at pH 4.5 after 30 mins by LC/MS analysis. Format: physicochemical. Particulars: read-out: Stability.

The term IC50 denotes the concentration that gives 50% inhibition. Consider `CCCCNC(=O)n1ccc(=O)[nH]c1=O`, for which the IC50 in data set [1] (read-out: IC50) is 8500 nM. Still for that read-out and setting: the figure for `CCCCCCNC(=O)n1ccc(=O)n(C)c1=O` is 53 nM. With `CCCCCCNC(=O)n1c(Cl)cc(=O)[nH]c1=O`, in data set [1] (hek293), the IC50 entry is given as “ND(Unstable)”. Moreover, the Stability entry in data set [2] was “Unstable”.

By Ki is commonly meant the dissociation constant of the complex between target and ligand, obtained from inhibition or displacement. As to `CCCCCCCC/C=C\CCCCCCCC(=O)NCCO` [OLEOYLETHANOLAMIDE], in data set [3], the Ki was found to be 500 µM. Regarding `CCCCCCNC(=O)n1cc(CC)c(=O)[nH]c1=O`, the IC50 in data set [1] (read-out: IC50) stood at 733 nM. In general, EC50 refers to the concentration at which the effect is half-maximal. As to `CCCCCCCCNC(=O)n1ccc(=O)[nH]c1=O`, in data set [1] (read-out: IC50), the IC50 was determined as 283 nM. In data set [4], this compound came in with an EC50 of 20 µM. `CCCCCCNC(=O)n1cc(F)c(=O)n(C(=O)c2ccccc2)c1=O`: the IC50 in data set [1] (read-out: IC50) is 20 nM. Regarding `CCCCCCCCNC(=O)n1cc(F)c(=O)n(C(=O)OC)c1=O`, the IC50 in data set [1] (read-out: IC50) was found to be 4 nM. The same measure, in the same setting: the figure for `CCCCCCNC(=O)n1cc(C)c(=O)[nH]c1=O` is 1460 nM. Still for that read-out and setting: the figure for `CCCCCCCCNC(=O)n1cc(F)c(=O)[nH]c1=O` is 46 nM.

Take `CCCCCCNC(=O)n1cc(C(F)(F)F)c(=O)[nH]c1=O`: the IC50 in data set [1] (hek293, read-out: IC50) stood at 12 nM.

As to `CCCCCCNC(=O)n1cc(F)c(=O)n(C)c1=O`, the IC50 in data set [1] (read-out: IC50) amounted to 13 nM. Further, the 50% effective concentration (EC50) in data set [4] was 22 µM. In the case of `CCCCCCNC(=O)n1ccc(=O)[nH]c1=O`, the IC50 in data set [1] (hek293, read-out: IC50) was determined as 426 nM. On to `CCCCCCNC(=O)n1cc(F)c(=O)n(C(=O)OCC)c1=O`, for which the IC50 in data set [1] (read-out: IC50) was found to be 12 nM. The same measure, in the same setting: as for `CCCCCCNC(=O)n1cc(F)c(=O)n(C(=O)OCC(C)C)c1=O`, the figure is 16 nM. Regarding `CCCCCCNC(=O)n1cc(F)c(=O)[nH]c1=O` [CARMOFUR], the IC50 in data set [1] (hek293, read-out: IC50) amounted to 29 nM. `CCCCCCNC(=O)n1cc(F)c(=O)n(C(=O)OC)c1=O`: the IC50 in data set [1] (read-out: IC50) was determined as 7 nM. In turn, `CCCCCCNC(=O)n1cc(-c2ccccc2)c(=O)[nH]c1=O` registered an EC50 in data set [4] of 24 µM. Take `CCCCCCNC(=O)n1c(C)c(C)c(=O)[nH]c1=O`: the IC50 result in data set [1] (hek293) is on record as “ND(Unstable)”. Also, the Stability entry in data set [2] was “Unstable”. As for `CCCCCCN(C)C(=O)n1ccc(=O)[nH]c1=O`, the IC50 entry in data set [1] (hek293) is on record as “Not Active”. In the case of `CCCCCCCNC(=O)n1ccc(=O)[nH]c1=O`, the 50% inhibitory concentration (IC50) in data set [1] (read-out: IC50) amounted to 325 nM. `CCCCCCCCCNC(=O)n1ccc(=O)[nH]c1=O`: the IC50 in data set [1] (read-out: IC50) came to 464 nM. Consider `CCCCCCNC(=O)n1cc(C#N)c(=O)[nH]c1=O`, for which the IC50 entry in data set [1] (hek293) is “ND(Unstable)”. Further, the remaining at 0.5 h in data set [5] amounted to 22%. For the compound `CCCCCNC(=O)n1ccc(=O)[nH]c1=O`, the IC50 in data set [1] (read-out: IC50) was 2100 nM. In the case of `CCCCCCNC(=O)N1CCC(=O)NC1=O`, the IC50 entry in data set [1] (hek293) is listed as “Not Active”. In the case of `CCCCCCNC(=O)n1cc(F)c(=O)n(C(=O)C(C)C)c1=O`, in data set [1] (read-out: IC50), the IC50 came to 21 nM.

In the case of `CCCCCCNC(=O)n1cc(F)c(=O)n(CC)c1=O`, the concentration for half-maximal inhibition (IC50) in data set [1] (read-out: IC50) was 18 nM. Consider `CCCCCCNC(=O)n1cc(F)c(=O)n(CC2CC2)c1=O`, for which, in data set [1] (read-out: IC50), the IC50 was 61 nM.
